This note sets out measurements from ChEMBL document CHEMBL1152550, “Synthesis and structure-activity relationships of N-aryl(indol-3-yl)glyoxamides as antitumor agents” (Bioorg Med Chem, 2009).

Molecules are shown by their SMILES. Some results are limits rather than exact numbers.

What all share (assay type): functional, cell-based
Experiment [1] in a line: Cytotoxicity against human KB/HeLa cells after 48 hrs by XTT assay. Background: Formazan colour is commonly taken as a measure of viable cells.
Experiment [2] relates to L1210. The experiment in a line: Cytotoxicity against mouse L1210 cells after 48 hrs by XTT assay. The conditions noted are these: L1210, 48 h.
The test system of experiment [3] is SK-OV-3. The experiment is described as follows: Cytotoxicity against human SKOV3 cells after 48 hrs by XTT assay. Conditions: SK-OV-3, 48 h.
The nature of experiment [4]: Cell cycle arrest in human KB/HeLa cells assessed as accumulation in G2/M phase by cytometric analysis. In short, it runs like this: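 HeLa/KB cells; nuclei isolated with detergent lysis, trypsin, RNA digestion and spermine chromatin stabilisation, then stained stoichiometrically with propidium iodide. Read by flow cytometry with doublet discrimination, FL2 detector collecting 564–606 nm emission; DNA histograms analysed for cell cycle phase distribution across a concentration series (dose–response).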

Regarding `COc1cc(NC(=O)C(=O)c2cn(Cc3ccc(F)cc3)c3ccccc23)cc(OC)c1OC`, the IC50 came to 0.378 µM in experiment [1], 0.378 µM in experiment [2] and 3.78 µM in experiment [3].

On to `O=C(Nc1ccncc1)C(=O)c1cn(Cc2ccc(Cl)cc2)c2ccccc12` [INDIBULIN], for which the IC50 in experiment [1] amounted to 0.044 µM; in experiment [2] it was 0.044 µM; in experiment [3], 0.077 µM. For the same compound, the Activity result in experiment [4] is “Dose-dependent effect”.

In the case of `N#Cc1ccc(NC(=O)C(=O)c2cn(Cc3ccc(F)cc3)c3ccccc23)cc1`, the IC50 in experiment [1], in experiment [2] and in experiment [3] was above 10 µM throughout.

Take `O=C(Nc1ccncc1)C(=O)c1cn(Cc2ccc(F)cc2)c2ccccc12`: the values for the IC50 in experiment [1], in experiment [2] and in experiment [3] were 0.054 µM, 0.455 µM and 0.455 µM, respectively. For the same compound, in experiment [4], the Activity entry was “Dose-dependent effect”.

With `O=C(Nc1cccnc1)C(=O)c1cn(Cc2ccc(F)cc2)c2ccccc12`, the IC50 in experiment [1], in experiment [2] and in experiment [3] was 4.69 µM throughout.

As for `O=C(Nc1ccc([N+](=O)[O-])cc1)C(=O)c1cn(Cc2ccc(F)cc2)c2ccccc12`, the IC50 in experiment [1], in experiment [2] and in experiment [3] was above 10 µM throughout.

Consider `CCOC(=O)c1ccc(NC(=O)C(=O)c2cn(Cc3ccc(F)cc3)c3ccccc23)cc1`, for which the half-inhibitory concentration (IC50) in experiment [1], in experiment [2] and in experiment [3] was 3.94 µM in each case.

Turning to `O=C(Nc1ccc(Br)cc1)C(=O)c1cn(Cc2ccc(F)cc2)c2ccccc12`, the IC50 in experiment [1], in experiment [2] and in experiment [3] was 3.88 µM each time.

Consider `O=C(Nc1ccccn1)C(=O)c1cn(Cc2ccc(F)cc2)c2ccccc12`, for which the IC50 in experiment [1] is above 10 µM; in experiment [2] it was 8.3 µM; in experiment [3], above 10 µM.

As for `O=C(C(=O)N1CCN(c2ccncc2)CC1)c1cn(Cc2ccc(F)cc2)c2ccccc12`, the figures for the IC50 in experiment [1], in experiment [2] and in experiment [3] were above 10 µM, 3.96 µM and above 10 µM, respectively.

For `O=C(Nc1ccc(F)cc1)C(=O)c1cn(Cc2ccc(F)cc2)c2ccccc12`, the IC50 in experiment [1] is 7.94 µM; in experiment [2], 4.48 µM; in experiment [3], above 10 µM.

Broadly, the IC50 is the midpoint of a concentration-inhibition curve.
